Measured values: ChEMBL document CHEMBL2331520, “Synthesis, surface tension properties and antibacterial activities of amphiphilic D-galactopyranose derivatives” (Eur J Med Chem, 2013)
Converted amounts (≈) assume the structure as drawn.

System: Enterobacter cloacae
Assay: Antibacterial activity against Enterobacter cloacae ATCC 13047 assessed as growth inhibition at 30 degC after 24 hrs by liquid broth dilution method
Assay type: functional
Conditions: ATCC 13047, 24 h; call rule not given here
In short: (§1)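 Strains kept at -80 °C in LB broth with 20% glycerol and grown from 1% (v/v) stock in nutritive broth (yeast extract 1 g/L, meat extract 2 g/L, peptone 5 g/L, NaCl 5 g/L) at 30 °C. Overnight culture adjusted to 0.5 McFarland (~1.5 × 10⁸ cfu/mL). Compound stock 1 g/L in DMSO, serially diluted in broth 1:2 to 1:512, mixed 1:1 with inoculum. Incubation 24 h, 150 rpm, 30 °C. OD600 read; MIC = lowest concentration with no OD increase in all replicates versus negative control.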

MIC [µg/mL]	Structure (SMILES)
62.5 (≈ 163 µM)	CCCCCCCCOc1ccc(OC[C@H]2O[C@H](O)[C@H](O)[C@@H](O)[C@H]2O)cc1
62.5 (≈ 149 µM)	CCCCCCCCCCCCOCCCCOC[C@H]1O[C@H](O)[C@H](O)[C@@H](O)[C@H]1O
62.5 (≈ 150 µM)	CCCCCCCCCCCCOCC#CCOC[C@H]1O[C@H](O)[C@H](O)[C@@H](O)[C@H]1O

Further lines, the molecule ahead of its results:

Structure (SMILES)	MIC [µg/mL]
CCCCCCCCCCCCOc1ccc(OC[C@H]2O[C@H](O)[C@H](O)[C@@H](O)[C@H]2O)cc1	62.5 (≈ 142 µM)
O=C(N[C@H](CO)[C@H](O)c1ccc([N+](=O)[O-])cc1)C(Cl)Cl [CHLORAMPHENICOL]	< 0.98

System: Escherichia coli
Assay: Antibacterial activity against Escherichia coli ATCC 10536 assessed as growth inhibition at 30 degC after 24 hrs by liquid broth dilution method
Assay type: functional
Conditions: ATCC 10536, 24 h
In short: as §1

MIC [µg/mL]	Structure (SMILES)
62.5 (≈ 163 µM)	CCCCCCCCOc1ccc(OC[C@H]2O[C@H](O)[C@H](O)[C@@H](O)[C@H]2O)cc1
62.5 (≈ 149 µM)	CCCCCCCCCCCCOCCCCOC[C@H]1O[C@H](O)[C@H](O)[C@@H](O)[C@H]1O
62.5 (≈ 150 µM)	CCCCCCCCCCCCOCC#CCOC[C@H]1O[C@H](O)[C@H](O)[C@@H](O)[C@H]1O

Continued, molecule first:

Structure (SMILES)	MIC [µg/mL]
CCCCCCCCCCCCOc1ccc(OC[C@H]2O[C@H](O)[C@H](O)[C@@H](O)[C@H]2O)cc1	62.5 (≈ 142 µM)
O=C(N[C@H](CO)[C@H](O)c1ccc([N+](=O)[O-])cc1)C(Cl)Cl [CHLORAMPHENICOL]	< 0.98

System: Micrococcus luteus
Assay: Antibacterial activity against Micrococcus luteus CIP 53.45 assessed as growth inhibition at 30 degC after 24 hrs by liquid broth dilution method
Assay type: functional
Conditions: CIP 53.45, 24 h
In short: as §1

MIC [µg/mL]	Structure (SMILES)
62.5 (≈ 163 µM)	CCCCCCCCOc1ccc(OC[C@H]2O[C@H](O)[C@H](O)[C@@H](O)[C@H]2O)cc1
15.6 (≈ 37.1 µM)	CCCCCCCCCCCCOCCCCOC[C@H]1O[C@H](O)[C@H](O)[C@@H](O)[C@H]1O
3.91 (≈ 9.39 µM)	CCCCCCCCCCCCOCC#CCOC[C@H]1O[C@H](O)[C@H](O)[C@@H](O)[C@H]1O

The next lines start with the molecule.

Structure (SMILES)	MIC [µg/mL]
CCCCCCCCCCCCOc1ccc(OC[C@H]2O[C@H](O)[C@H](O)[C@@H](O)[C@H]2O)cc1	62.5 (≈ 142 µM)
O=C(N[C@H](CO)[C@H](O)c1ccc([N+](=O)[O-])cc1)C(Cl)Cl [CHLORAMPHENICOL]	< 0.98

System: Geobacillus stearothermophilus
Assay: Antibacterial activity against Bacillus stearothermophilus ATTC 12980 assessed as growth inhibition at 30 degC after 24 hrs by liquid broth dilution method
Assay type: functional
Conditions: ATTC 12980, 24 h
In short: as §1

MIC [µg/mL]	Structure (SMILES)
62.5 (≈ 163 µM)	CCCCCCCCOc1ccc(OC[C@H]2O[C@H](O)[C@H](O)[C@@H](O)[C@H]2O)cc1
31.2 (≈ 74.3 µM)	CCCCCCCCCCCCOCCCCOC[C@H]1O[C@H](O)[C@H](O)[C@@H](O)[C@H]1O
7.81 (≈ 18.7 µM)	CCCCCCCCCCCCOCC#CCOC[C@H]1O[C@H](O)[C@H](O)[C@@H](O)[C@H]1O

Continued, molecule first:

Structure (SMILES)	MIC [µg/mL]
CCCCCCCCCCCCOc1ccc(OC[C@H]2O[C@H](O)[C@H](O)[C@@H](O)[C@H]2O)cc1	62.5 (≈ 142 µM)
O=C(N[C@H](CO)[C@H](O)c1ccc([N+](=O)[O-])cc1)C(Cl)Cl [CHLORAMPHENICOL]	3.9 (≈ 12.1 µM)

System: Pseudomonas aeruginosa
Assay: Antibacterial activity against Pseudomonas aeruginosa CIP A22 assessed as growth inhibition at 30 degC after 24 hrs by liquid broth dilution method
Assay type: functional
Conditions: CIP A22, 24 h
In short: as §1

MIC [µg/mL]	Structure (SMILES)
125 (≈ 325 µM)	CCCCCCCCOc1ccc(OC[C@H]2O[C@H](O)[C@H](O)[C@@H](O)[C@H]2O)cc1
62.5 (≈ 149 µM)	CCCCCCCCCCCCOCCCCOC[C@H]1O[C@H](O)[C@H](O)[C@@H](O)[C@H]1O
62.5 (≈ 150 µM)	CCCCCCCCCCCCOCC#CCOC[C@H]1O[C@H](O)[C@H](O)[C@@H](O)[C@H]1O

The next lines start with the molecule.

Structure (SMILES)	MIC [µg/mL]
CCCCCCCCCCCCOc1ccc(OC[C@H]2O[C@H](O)[C@H](O)[C@@H](O)[C@H]2O)cc1	62.5 (≈ 142 µM)
O=C(N[C@H](CO)[C@H](O)c1ccc([N+](=O)[O-])cc1)C(Cl)Cl [CHLORAMPHENICOL]	1.95 (≈ 6.03 µM)

System: Citrobacter freundii
Assay: Antibacterial activity against Citrobacter freundii ATCC 6750 assessed as growth inhibition at 30 degC after 24 hrs by liquid broth dilution method
Assay type: functional
Conditions: ATCC 6750, 24 h
In short: as §1

MIC [µg/mL]	Structure (SMILES)
125 (≈ 325 µM)	CCCCCCCCOc1ccc(OC[C@H]2O[C@H](O)[C@H](O)[C@@H](O)[C@H]2O)cc1
62.5 (≈ 149 µM)	CCCCCCCCCCCCOCCCCOC[C@H]1O[C@H](O)[C@H](O)[C@@H](O)[C@H]1O
62.5 (≈ 150 µM)	CCCCCCCCCCCCOCC#CCOC[C@H]1O[C@H](O)[C@H](O)[C@@H](O)[C@H]1O

The next lines start with the molecule.

Structure (SMILES)	MIC [µg/mL]
CCCCCCCCCCCCOc1ccc(OC[C@H]2O[C@H](O)[C@H](O)[C@@H](O)[C@H]2O)cc1	125 (≈ 284 µM)
O=C(N[C@H](CO)[C@H](O)c1ccc([N+](=O)[O-])cc1)C(Cl)Cl [CHLORAMPHENICOL]	7.8 (≈ 24.1 µM)

System: Mycolicibacterium smegmatis
Assay: Antibacterial activity against Mycobacterium smegmatis CIP 73.26 assessed as growth inhibition at 37 degC after 24 hrs by liquid broth dilution method
Assay type: functional
Conditions: CIP 73.26, 24 h
In short: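 Inoculum at 0.5 McFarland (~1.5 × 10⁸ cfu/mL). DMSO stock (1 g/L) serially diluted in the same medium 1:2 to 1:512. Shaken 24 h at 150 rpm, 37 °C. MIC = lowest concentration with no OD600 rise in any replicate versus negative control.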

MIC [µg/mL]	Structure (SMILES)
62.5 (≈ 163 µM)	CCCCCCCCOc1ccc(OC[C@H]2O[C@H](O)[C@H](O)[C@@H](O)[C@H]2O)cc1
62.5 (≈ 149 µM)	CCCCCCCCCCCCOCCCCOC[C@H]1O[C@H](O)[C@H](O)[C@@H](O)[C@H]1O
62.5 (≈ 150 µM)	CCCCCCCCCCCCOCC#CCOC[C@H]1O[C@H](O)[C@H](O)[C@@H](O)[C@H]1O

The next lines start with the molecule.

Structure (SMILES)	MIC [µg/mL]
CCCCCCCCCCCCOc1ccc(OC[C@H]2O[C@H](O)[C@H](O)[C@@H](O)[C@H]2O)cc1	62.5 (≈ 142 µM)
O=C(N[C@H](CO)[C@H](O)c1ccc([N+](=O)[O-])cc1)C(Cl)Cl [CHLORAMPHENICOL]	1.95 (≈ 6.03 µM)

System: not listed separately
Assay: Gamma critical micelle concentration of the compound by wilhelmy method
Assay type: physicochemical
Conditions: not given
In short: (§2)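 Wilhelmy plate method at 293 K. Concentrated solution added stepwise from a syringe into ultrapure water, stirred gently 30 s after each addition, then equilibrium surface tension read. Each value is the mean of at least three measurements (SD within ±1.5% of mean). Transducer precision 0.1 mN/m; platinum plate flame-cleaned. Surface tension plotted against molar concentration to give CMC and γCMC.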

gammaCMC	Structure (SMILES)
Not Active	CCCCCCCCOc1ccc(OC[C@H]2O[C@H](O)[C@H](O)[C@@H](O)[C@H]2O)cc1
48 mN/meter	CCCCCCCCCCCCOCCCCOC[C@H]1O[C@H](O)[C@H](O)[C@@H](O)[C@H]1O
35 mN/meter	CCCCCCCCCCCCOCC#CCOC[C@H]1O[C@H](O)[C@H](O)[C@@H](O)[C@H]1O
54 mN/meter	CCCCCCCCCCCCOc1ccc(OC[C@H]2O[C@H](O)[C@H](O)[C@@H](O)[C@H]2O)cc1

System: Dickeya chrysanthemi
Assay: Antibacterial activity against Erwinia chrysanthemi EC3937 assessed as growth inhibition at 30 degC after 24 hrs by liquid broth dilution method
Assay type: functional
Conditions: EC3937, 24 h
In short: as §1

MIC [µg/mL]	Structure (SMILES)
62.5 (≈ 163 µM)	CCCCCCCCOc1ccc(OC[C@H]2O[C@H](O)[C@H](O)[C@@H](O)[C@H]2O)cc1
62.5 (≈ 149 µM)	CCCCCCCCCCCCOCCCCOC[C@H]1O[C@H](O)[C@H](O)[C@@H](O)[C@H]1O
62.5 (≈ 150 µM)	CCCCCCCCCCCCOCC#CCOC[C@H]1O[C@H](O)[C@H](O)[C@@H](O)[C@H]1O

The next lines start with the molecule.

Structure (SMILES)	MIC [µg/mL]
CCCCCCCCCCCCOc1ccc(OC[C@H]2O[C@H](O)[C@H](O)[C@@H](O)[C@H]2O)cc1	62.5 (≈ 142 µM)
O=C(N[C@H](CO)[C@H](O)c1ccc([N+](=O)[O-])cc1)C(Cl)Cl [CHLORAMPHENICOL]	0.98 (≈ 3.03 µM)

System: Sinorhizobium meliloti
Assay: Antibacterial activity against Sinorhizobium meliloti Rm1021 assessed as growth inhibition at 30 degC after 24 hrs by liquid broth dilution method
Assay type: functional
Conditions: Rm1021, 24 h
In short: as §1

MIC [µg/mL]	Structure (SMILES)
62.5 (≈ 163 µM)	CCCCCCCCOc1ccc(OC[C@H]2O[C@H](O)[C@H](O)[C@@H](O)[C@H]2O)cc1
62.5 (≈ 149 µM)	CCCCCCCCCCCCOCCCCOC[C@H]1O[C@H](O)[C@H](O)[C@@H](O)[C@H]1O
31.2 (≈ 75 µM)	CCCCCCCCCCCCOCC#CCOC[C@H]1O[C@H](O)[C@H](O)[C@@H](O)[C@H]1O

The next lines start with the molecule.

Structure (SMILES)	MIC [µg/mL]
CCCCCCCCCCCCOc1ccc(OC[C@H]2O[C@H](O)[C@H](O)[C@@H](O)[C@H]2O)cc1	62.5 (≈ 142 µM)
O=C(N[C@H](CO)[C@H](O)c1ccc([N+](=O)[O-])cc1)C(Cl)Cl [CHLORAMPHENICOL]	< 0.98

System: Staphylococcus aureus
Assay: Antibacterial activity against Staphylococcus aureus subsp aureus CIP 53.154 assessed as growth inhibition at 30 degC after 24 hrs by liquid broth dilution method
Assay type: functional
Conditions: CIP 53.154, 24 h
In short: as §1

MIC [µg/mL]	Structure (SMILES)
125 (≈ 325 µM)	CCCCCCCCOc1ccc(OC[C@H]2O[C@H](O)[C@H](O)[C@@H](O)[C@H]2O)cc1
125 (≈ 297 µM)	CCCCCCCCCCCCOCCCCOC[C@H]1O[C@H](O)[C@H](O)[C@@H](O)[C@H]1O
62.5 (≈ 150 µM)	CCCCCCCCCCCCOCC#CCOC[C@H]1O[C@H](O)[C@H](O)[C@@H](O)[C@H]1O

More lines, now with the values behind:

Structure (SMILES)	MIC [µg/mL]
CCCCCCCCCCCCOc1ccc(OC[C@H]2O[C@H](O)[C@H](O)[C@@H](O)[C@H]2O)cc1	125 (≈ 284 µM)
O=C(N[C@H](CO)[C@H](O)c1ccc([N+](=O)[O-])cc1)C(Cl)Cl [CHLORAMPHENICOL]	< 0.98

System: not listed separately
Assay: Critical micelle concentration of the compound by wilhelmy method
Assay type: physicochemical
Conditions: not given
In short: as §2

CMC	Structure (SMILES)
Not Active	CCCCCCCCOc1ccc(OC[C@H]2O[C@H](O)[C@H](O)[C@@H](O)[C@H]2O)cc1
0.023 mmol/L	CCCCCCCCCCCCOCCCCOC[C@H]1O[C@H](O)[C@H](O)[C@@H](O)[C@H]1O
0.032 mmol/L	CCCCCCCCCCCCOCC#CCOC[C@H]1O[C@H](O)[C@H](O)[C@@H](O)[C@H]1O
3.1 mmol/L	CCCCCCCCCCCCOc1ccc(OC[C@H]2O[C@H](O)[C@H](O)[C@@H](O)[C@H]2O)cc1
